Source: ChEMBL document CHEMBL4007437, “High-Potency Phenylquinoxalinone Cystic Fibrosis Transmembrane Conductance Regulator (CFTR) Activators” (J Med Chem, 2017)
Calls of active or inactive are those of the source. The calls are words filed in the database; no cut-off is given here.

Legend:
[1] = target: Cystic fibrosis transmembrane conductance regulator (Homo sapiens, UniProt P13569, H148Q); experiment: Activation of human CFTR expressed in FRT cells co-expressing YFP H148Q mutant assessed as increase in forskolin-stimulated iodide influx measured after 10 mins by fluorescence assay; assay type: cell-based
Chain of Cystic fibrosis transmembrane conductance regulator (Homo sapiens, UniProt P13569, H148Q) (P13569 whole entry, looked up, stated change not applied): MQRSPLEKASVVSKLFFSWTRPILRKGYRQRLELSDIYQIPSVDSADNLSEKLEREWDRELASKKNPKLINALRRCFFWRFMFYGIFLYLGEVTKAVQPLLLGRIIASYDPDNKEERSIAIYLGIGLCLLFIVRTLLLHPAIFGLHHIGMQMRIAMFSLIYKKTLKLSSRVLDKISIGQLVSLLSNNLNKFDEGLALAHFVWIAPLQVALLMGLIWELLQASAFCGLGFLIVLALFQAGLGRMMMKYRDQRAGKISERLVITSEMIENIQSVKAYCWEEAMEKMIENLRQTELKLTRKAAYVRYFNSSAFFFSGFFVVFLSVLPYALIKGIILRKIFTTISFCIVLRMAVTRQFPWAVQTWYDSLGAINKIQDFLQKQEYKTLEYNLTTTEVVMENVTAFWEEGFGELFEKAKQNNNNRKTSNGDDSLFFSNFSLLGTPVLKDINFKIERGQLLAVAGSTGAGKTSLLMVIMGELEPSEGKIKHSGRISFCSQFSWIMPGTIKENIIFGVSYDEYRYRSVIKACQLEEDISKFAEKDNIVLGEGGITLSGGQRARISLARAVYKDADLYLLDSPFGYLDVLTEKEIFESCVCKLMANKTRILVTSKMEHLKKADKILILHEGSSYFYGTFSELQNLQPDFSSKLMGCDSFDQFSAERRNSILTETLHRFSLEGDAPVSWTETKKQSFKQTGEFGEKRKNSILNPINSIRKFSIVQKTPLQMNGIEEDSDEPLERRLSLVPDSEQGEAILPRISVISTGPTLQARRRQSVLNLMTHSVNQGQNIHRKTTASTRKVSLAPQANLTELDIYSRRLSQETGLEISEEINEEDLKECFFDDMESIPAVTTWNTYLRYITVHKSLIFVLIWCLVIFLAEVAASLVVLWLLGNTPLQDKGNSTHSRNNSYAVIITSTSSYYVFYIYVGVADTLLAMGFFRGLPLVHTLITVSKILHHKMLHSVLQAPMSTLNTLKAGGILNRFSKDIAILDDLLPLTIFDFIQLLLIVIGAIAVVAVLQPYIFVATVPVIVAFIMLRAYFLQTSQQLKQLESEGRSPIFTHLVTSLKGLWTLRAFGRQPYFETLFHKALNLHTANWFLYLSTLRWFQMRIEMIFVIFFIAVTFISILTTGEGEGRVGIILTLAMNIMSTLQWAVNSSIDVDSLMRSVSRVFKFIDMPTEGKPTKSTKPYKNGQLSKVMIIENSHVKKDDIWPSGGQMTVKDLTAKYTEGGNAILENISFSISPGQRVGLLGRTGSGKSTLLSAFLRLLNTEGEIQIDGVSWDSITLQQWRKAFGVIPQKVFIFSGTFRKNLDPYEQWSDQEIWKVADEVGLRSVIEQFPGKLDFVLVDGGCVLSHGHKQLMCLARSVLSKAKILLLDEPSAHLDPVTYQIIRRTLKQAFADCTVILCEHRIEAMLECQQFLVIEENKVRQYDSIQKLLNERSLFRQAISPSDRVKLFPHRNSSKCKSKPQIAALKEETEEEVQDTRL
Method in brief: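 FRT cells stably coexpressing human wild-type CFTR and YFP-H148Q, near-confluent; washed with PBS, then 10 min in PBS with test compound and 125 nM forskolin. YFP fluorescence recorded 2 s baseline and 12 s after iodide addition (final 140 mM). Iodide influx rates fitted to concentration–response curves for EC50.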

[2] = species on record: Homo sapiens; experiment: Activation of calcium-activated chloride channel in human HT29 cells co-expressing YFP at 10 uM after 10 mins presence of iodide by fluorescence assay; assay type: cell-based
[3] = Effect on cAMP levels in Fischer rat thyroid cells at 10 uM incubated for 10 mins by immunoassay; assay type: ADME, cell-based; conditions: thyroid cell
Method in brief: (§1)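 FRT cells incubated 10 min with 10 μM compound, without or with 90 nM forskolin, then cellular cAMP measured. Positive controls: forskolin 100 nM and 20 μM, forskolin + IBMX (20 μM + 100 μM). Mean ± SEM, n = 4.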

[4] = Elevation of cytoplasmic calcium levels in Fischer rat thyroid cells at 10 uM after 5 mins by Fluo-4 based fluorescence assay; conditions: thyroid cell
[5] = target: T1, Anoctamin-1 (Homo sapiens) (UniProt Q5XXA6); experiment: Activation of human TMEM16A expressed in FRT cells co-expressing YFP assessed as increase in iodide influx at 10 uM measured after 10 mins by fluorescence assay; assay type: cell-based
T1 sequence (whole entry): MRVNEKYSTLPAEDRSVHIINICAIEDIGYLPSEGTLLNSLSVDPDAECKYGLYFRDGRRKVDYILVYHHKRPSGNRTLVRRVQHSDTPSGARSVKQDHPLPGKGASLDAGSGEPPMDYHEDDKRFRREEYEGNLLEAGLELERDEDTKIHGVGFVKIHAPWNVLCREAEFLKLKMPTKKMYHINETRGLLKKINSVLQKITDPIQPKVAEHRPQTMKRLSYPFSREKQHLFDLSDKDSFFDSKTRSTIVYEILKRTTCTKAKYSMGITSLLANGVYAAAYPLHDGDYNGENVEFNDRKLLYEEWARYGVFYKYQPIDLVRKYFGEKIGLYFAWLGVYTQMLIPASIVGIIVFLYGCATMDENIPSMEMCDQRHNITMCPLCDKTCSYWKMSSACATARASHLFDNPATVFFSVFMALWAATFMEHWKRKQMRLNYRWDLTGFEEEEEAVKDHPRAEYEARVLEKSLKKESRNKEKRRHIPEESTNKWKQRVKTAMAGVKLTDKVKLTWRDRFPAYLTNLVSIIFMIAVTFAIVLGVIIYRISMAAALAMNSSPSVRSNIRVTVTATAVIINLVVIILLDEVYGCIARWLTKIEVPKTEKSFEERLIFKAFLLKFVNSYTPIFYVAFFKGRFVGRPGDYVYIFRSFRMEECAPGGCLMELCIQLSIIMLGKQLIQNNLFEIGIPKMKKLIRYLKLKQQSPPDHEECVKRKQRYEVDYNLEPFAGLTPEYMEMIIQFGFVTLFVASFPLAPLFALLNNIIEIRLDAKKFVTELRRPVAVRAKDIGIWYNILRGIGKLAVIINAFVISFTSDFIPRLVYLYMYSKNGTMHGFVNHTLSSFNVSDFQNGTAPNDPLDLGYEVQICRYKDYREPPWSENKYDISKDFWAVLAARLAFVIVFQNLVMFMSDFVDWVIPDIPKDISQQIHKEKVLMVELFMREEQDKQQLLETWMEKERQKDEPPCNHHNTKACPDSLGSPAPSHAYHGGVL
Method in brief: (§2)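 FRT cells coexpressing YFP and TMEM16A; continuous single-well YFP fluorescence for 2 s before and 12 s after addition of iodide solution (final 140 mM iodide). Activation read with iodide alone, inhibition with iodide plus ATP; compound at 10 μM. Iodide influx rate calculated from fluorescence quenching.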

[6] = species on record: Homo sapiens; experiment: Inhibition of calcium-activated chloride channel in human HT29 cells co-expressing YFP assessed as reduction in ATP-stimulated calcium levels at 10 uM preincubated for 10 mins followed by ATP addition in presence of iodide by fluorescence assay; assay type: cell-based
[7] = target: T1, Anoctamin-1 (Homo sapiens); experiment: Inhibition of human TMEM16A expressed in FRT cells co-expressing YFP assessed as decrease in iodide influx at 10 uM measured after 10 mins in presence of ATP by fluorescence assay; assay type: cell-based; method in brief: as §2
[8] = Effect on forskolin-stimulated cAMP levels in Fischer rat thyroid cells at 10 uM incubated for 10 mins by immunoassay; assay type: ADME, cell-based; conditions: thyroid cell; method in brief: as §1
[9] = system: Mus musculus; experiment: Suppression of constipation in po dosed loperamide-induced CD1 mouse acute constipation model assessed as normalization of stool water content administered 1 hr prior to loperamide addition measured after 3 hrs; assay type: functional
Method in brief: (§3)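 CD1 mice, 8–10 weeks; compound or vehicle (saline, 5% DMSO, 10% Kolliphor HS 15) given orally at 0, 0.1, 0.3, 1, 3 or 10 mg/kg 1 h before loperamide 0.3 mg/kg ip. Stool collected 3 h in metabolic cages; weight, pellet count and water content (wet/dry weights). Mean ± SEM, 4 mice per group.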

[10] = target: Cystic fibrosis transmembrane conductance regulator (Homo sapiens, UniProt P13569); experiment: Activation of human CFTR expressed in forskolin-stimulated basolateral membrane permeabilized FRT cells assessed as increase in short-circuit current amplitude after 30 mins by voltage clamp method; assay type: cell-based
Method in brief: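 Short-circuit current in FRT cells expressing human wild-type CFTR grown on porous filters, with a transepithelial chloride gradient and permeabilized basolateral membrane. Low-concentration forskolin added first, then cumulative activator concentrations, finally 10 μM CFTRinh-172. EC50 from concentration–response, mean ± SEM, n = 3.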

[11] = system: Mus musculus; experiment: Suppression of constipation in po dosed loperamide-induced CD1 mouse acute constipation model assessed as normalization of pellet number administered 1 hr prior to loperamide addition measured after 3 hrs; assay type: functional; method in brief: as §3

Structure (SMILES)	EC50 ([1]; read-out: EC50) [µM]	other results
O=c1c(-c2cccc([N+](=O)[O-])c2)nc2cc(Cl)c(Cl)cc2n1Cc1ccccc1	> 10	–
N#Cc1cccc(-c2nc3ccccc3n(Cc3ccccc3)c2=O)c1	1	–
COC(=O)c1ccc([N+](=O)[O-])c(-c2nc3ccccc3n(Cc3ccccc3)c2=O)c1	9.9	–
Nc1ccc(C(=O)O)cc1-c1nc2ccccc2n(Cc2ccccc2)c1=O	> 10	–
O=c1c(-c2cccc([N+](=O)[O-])c2)nc2ccc(Br)cc2n1Cc1ccccc1	–	EC50 [1]: Not Active
Cn1c(=O)c(-c2cccc([N+](=O)[O-])c2)nc2ccccc21	> 10	–
CC(=O)Nc1ccc([N+](=O)[O-])cc1-c1nc2cccc3c2n(c1=O)CCO3	0.82	–
O=[N+]([O-])c1ccc2nc3n(Cc4ccccc4)c4ccc(C(F)(F)F)cc4nc-3c2c1	> 10	–
Fc1ccc2nc3n(Cc4ccccc4)c4ccc(C(F)(F)F)cc4nc-3c2c1	> 10	–
O=c1c(-c2cccc([N+](=O)[O-])c2)nc2ccccc2n1Cc1ccccc1	–	Activity [2]: inactive; Activity [3]: Non-Toxic; Activity [4]: Non-Toxic; Activity [5]: inactive; inhibition [6]: inactive; inhibition [7]: inactive; Activity [8]: Non-Toxic; ED50 [9]: < 1 mg/kg; Activity [10]: Dose-dependent effect; ED50 [11]: < 1 mg/kg
Cc1cc2nc(-c3cccc([N+](=O)[O-])c3)c(=O)n(Cc3ccccc3)c2cc1C	> 10	–
Nc1ccc([N+](=O)[O-])cc1-c1nc2cccc3c2n(c1=O)C(c1ccccc1)CO3 (centres undefined)	> 10	–
O=c1c(-c2cccc([N+](=O)[O-])c2)nc2ccccc2n1Cc1cccc2ccccc12	–	EC50 [1]: Not Active
O=c1c(-c2cccc([N+](=O)[O-])c2)nc2cc(F)c(F)cc2n1Cc1ccccc1	> 10	–
O=c1c(-c2cccc([N+](=O)[O-])c2)nc2ccccc2n1Cc1cccs1	0.01	Activity [10]: Dose-dependent effect; EC50 [10]: 0.07 µM
O=c1[nH]c2ccccc2nc1-c1cccc([N+](=O)[O-])c1	> 10	–
O=C(O)c1ccc([N+](=O)[O-])c(-c2nc3ccccc3n(Cc3ccccc3)c2=O)c1	> 10	–
Cc1cccc2nc(-c3cccc([N+](=O)[O-])c3)c(=O)n(Cc3ccccc3)c12	> 10	–
